Measured values taken from ChEMBL document CHEMBL5316288, “Synthetic Strategies for Improving Solubility: Optimization of Novel Pyrazolo[1,5-a]pyrimidine CFTR Activator That Ameliorates Dry Eye Disease” (J Med Chem, 2023).
Values after ≈ are worked out from the molar mass of the structure shown.

Assays:
[1] = AUC (0 to 24 hrs) in New Zealand White Rabbit conjunctiva at 0.1 mg per eye, TOP and measured upto 72 hrs by LC-MS/MS analysis; type: ADME, tissue-based, Oryctolagus cuniculus; parameters: dose 0.1 mg, time < 72 hrs, route top; conditions: topical or ocular
Summary of the method: (§1)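 Male New Zealand White rabbits each received a single topical eye drop of 0.1 mg/eye, formulated in 5% polyoxyl 35 castor oil in sodium phosphate buffer. Plasma, tear, cornea, conjunctiva and retina were sampled from one eye at 0.5, 1, 4, 8, 12, 24, 48 and 72 h. Levels were measured by LC-MS/MS in tear and tissue homogenates. Parameters came from non-compartmental analysis of composite means, n = 3.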

[2] = AUC (0 to 24 hrs) in New Zealand White Rabbit eye tear at 0.1 mg per eye, TOP and measured upto 72 hrs by LC-MS/MS analysis; type: ADME, tissue-based, Oryctolagus cuniculus, Secretion of lacrimal gland; parameters: dose 0.1 mg, time < 72 hrs, route top; conditions: in vivo, topical_or_ocular; summary of the method: as §1
[3] = AUC (0 to 24 hrs) in New Zealand White Rabbit cornea at 0.1 mg per eye, TOP and measured upto 72 hrs by LC-MS/MS analysis; type: ADME, tissue-based, Oryctolagus cuniculus; parameters: dose 0.1 mg, time < 72 hrs, route top; conditions: topical or ocular; summary of the method: as §1
[4] = Tmax in New Zealand White Rabbit cornea at 0.1 mg per eye, TOP and measured upto 72 hrs by LC-MS/MS analysis; type: ADME, tissue-based, Oryctolagus cuniculus; conditions: in vivo, topical_or_ocular; summary of the method: as §1
[5] = AUC (0 to infinity) in New Zealand White Rabbit conjunctiva at 0.1 mg per eye, TOP and measured upto 72 hrs by LC-MS/MS analysis; type: ADME, tissue-based, Oryctolagus cuniculus; parameters: time < 72 hrs, dose 0.1 mg, route top; conditions: topical or ocular; summary of the method: as §1
[6] = Half life in New Zealand White Rabbit conjunctiva at 0.1 mg per eye, TOP and measured upto 72 hrs by LC-MS/MS analysis; type: ADME, tissue-based, Oryctolagus cuniculus; conditions: in vivo, topical_or_ocular; summary of the method: as §1
[7] = Tlast in New Zealand White Rabbit conjunctiva at 0.1 mg per eye, TOP and measured upto 72 hrs by LC-MS/MS analysis; type: ADME, tissue-based, Oryctolagus cuniculus; conditions: in vivo, topical_or_ocular; summary of the method: as §1
[8] = Tmax in New Zealand White Rabbit conjunctiva at 0.1 mg per eye, TOP and measured upto 72 hrs by LC-MS/MS analysis; type: ADME, tissue-based, Oryctolagus cuniculus; conditions: in vivo, topical_or_ocular; summary of the method: as §1
[9] = Half life in New Zealand White Rabbit eye tear at 0.1 mg per eye, TOP and measured upto 72 hrs by LC-MS/MS analysis; type: ADME, tissue-based, Oryctolagus cuniculus, Secretion of lacrimal gland; conditions: in vivo, topical_or_ocular; summary of the method: as §1
[10] = Cmax in New Zealand White Rabbit eye tear at 0.1 mg per eye, TOP and measured upto 72 hrs by LC-MS/MS analysis; type: ADME, tissue-based, Oryctolagus cuniculus, Secretion of lacrimal gland; parameters: time < 72 hrs, dose 0.1 mg, route top; conditions: in vivo, topical_or_ocular; summary of the method: as §1
[11] = Cmax in New Zealand White Rabbit cornea at 0.1 mg per eye, TOP and measured upto 72 hrs by LC-MS/MS analysis; type: ADME, tissue-based, Oryctolagus cuniculus; parameters: dose 0.1 mg, time < 72 hrs, route top; conditions: topical or ocular; summary of the method: as §1
[12] = Tlast in New Zealand White Rabbit cornea at 0.1 mg per eye, TOP and measured upto 72 hrs by LC-MS/MS analysis; type: ADME, tissue-based, Oryctolagus cuniculus; conditions: in vivo, topical_or_ocular; summary of the method: as §1
[13] = AUClast in New Zealand White Rabbit eye tear at 0.1 mg per eye, TOP and measured upto 72 hrs by LC-MS/MS analysis; type: ADME, tissue-based, Oryctolagus cuniculus, Secretion of lacrimal gland; parameters: dose 0.1 mg, time < 72 hrs, route top; conditions: in vivo, topical_or_ocular; summary of the method: as §1
[14] = Half life in New Zealand White Rabbit cornea at 0.1 mg per eye, TOP and measured upto 72 hrs by LC-MS/MS analysis; type: ADME, tissue-based, Oryctolagus cuniculus; conditions: in vivo, topical_or_ocular; summary of the method: as §1
[15] = Tlast in New Zealand White Rabbit eye tear at 0.1 mg per eye, TOP and measured upto 72 hrs by LC-MS/MS analysis; type: ADME, tissue-based, Oryctolagus cuniculus, Secretion of lacrimal gland; conditions: in vivo, topical_or_ocular; summary of the method: as §1
[16] = Solubility of compound in PBS at 7.5 at 0.5 mg/ml incubated for 90 mins by LC-MS/MS analysis; type: physicochemical; conditions: PBS, pH 7.5
Summary of the method: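 Thermodynamic solubility: compound at 0.5 mg/mL in isotonic phosphate-buffered saline, pH 7.5, vortexed for 90 min. The solution was then filtered sequentially through 0.45, 1.2 and 5.0 μm filters. Concentration was measured by LC-MS/MS against a ≥6-point internal-standard calibration curve (weighted 1/x linear or quadratic) and back-calculated.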

[17] = Cmax in New Zealand White Rabbit conjunctiva at 0.1 mg per eye, TOP and measured upto 72 hrs by LC-MS/MS analysis; type: ADME, tissue-based, Oryctolagus cuniculus; parameters: dose 0.1 mg, time < 72 hrs, route top; conditions: topical or ocular; summary of the method: as §1
[18] = AUC (0 to infinity) in New Zealand White Rabbit cornea at 0.1 mg per eye, TOP and measured upto 72 hrs by LC-MS/MS analysis; type: ADME, tissue-based, Oryctolagus cuniculus; parameters: time < 72 hrs, dose 0.1 mg, route top; conditions: topical or ocular; summary of the method: as §1
[19] = Cytotoxicity against human Conjunctival epithelial cells assessed as reduction in cell viability at 30 uM incubated for 48 hrs with medium changed every 12 hrs by MTS assay; type: toxicity, cell-based
Summary of the method: (§2)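 Immortalized human corneal or conjunctival epithelial cells were plated and, after 24 h, exposed to 30 μM compound for 48 h. DMSO served as control and 0.01% Triton X-100 as the lysis control. Medium and compound were renewed every 12 h. Viability was read by MTS, 1 h incubation, absorbance at 490 nm; n = 3.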

[20] = AUClast in New Zealand White Rabbit cornea at 0.1 mg per eye, TOP and measured upto 72 hrs by LC-MS/MS analysis; type: ADME, tissue-based, Oryctolagus cuniculus; parameters: dose 0.1 mg, time < 72 hrs, route top; conditions: topical or ocular; summary of the method: as §1
[21] = AUC (0 to infinity) in New Zealand White Rabbit eye tear at 0.1 mg per eye, TOP and measured upto 72 hrs by LC-MS/MS analysis; type: ADME, tissue-based, Oryctolagus cuniculus, Secretion of lacrimal gland; parameters: time < 72 hrs, dose 0.1 mg, route top; conditions: in vivo, topical_or_ocular; summary of the method: as §1
[22] = Cytotoxicity against human Corneal epithelial cells assessed as reduction in cell viability at 30 uM incubated for 48 hrs with medium changed every 12 hrs by MTS assay; type: toxicity, cell-based; summary of the method: as §2
[23] = AUClast in New Zealand White Rabbit conjunctiva at 0.1 mg per eye, TOP and measured upto 72 hrs by LC-MS/MS analysis; type: ADME, tissue-based, Oryctolagus cuniculus; parameters: time < 72 hrs, dose 0.1 mg, route top; conditions: topical or ocular; summary of the method: as §1

AUC(0-t) at 72 h [1]: 4730 ng·h/mL
AUC [2]: 7952 ng·h/mL
AUC(0-t) at 72 h [3]: 19400 ng·h/mL
Tmax [4]: 30 min
AUC(0-inf) [5]: 13700 ng·h/mL
t1/2 [6]: 40.6 h
Tlast [7]: 72 h
Tmax [8]: 30 min
t1/2 [9]: 29.8 h
Cmax [10]: 749 ng/mL
Cmax [11]: 7840 ng/mL
Tlast [12]: 72 h
AUClast [13]: 16573 ng·h/mL
t1/2 [14]: 23.1 h
Tlast [15]: 72 h
solubility thermodynamic at 1.5 h [16]: 134 µM (≈ 65.3 µg/mL)
Cmax [17]: 793 ng/mL
AUC(0-inf) [18]: 35800 ng·h/mL
AUC(0-t) at 72 h [20]: 28300 ng·h/mL
AUC [21]: 18750 ng·h/mL
AUC(0-t) at 72 h [23]: 9820 ng·h/mL
SMILES: COc1ccc(-c2ccnc3cc(C(=O)N4CCN(C(=O)c5ccccc5)[C@@H](C)C4)nn23)cc1OC
Activity [19]: Non-Toxic
Activity [22]: Non-Toxic
